Screens (PubChem)
FLuc inhib CS: firefly luciferase enzyme inhibitors, primary screen, artefact control for luciferase-based inhibitor screens, biochemical, luminescence, ATPLite; Luciferin 4-monooxygenase (Photinus pyralis), P08659; 10 min; inhibition, % at 10 µM; actives 1.5% (n = 200,000);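 active = inhibition above about 50% when tested at 10 µM, limit read from the data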
Target sequence (P08659 whole entry, looked up): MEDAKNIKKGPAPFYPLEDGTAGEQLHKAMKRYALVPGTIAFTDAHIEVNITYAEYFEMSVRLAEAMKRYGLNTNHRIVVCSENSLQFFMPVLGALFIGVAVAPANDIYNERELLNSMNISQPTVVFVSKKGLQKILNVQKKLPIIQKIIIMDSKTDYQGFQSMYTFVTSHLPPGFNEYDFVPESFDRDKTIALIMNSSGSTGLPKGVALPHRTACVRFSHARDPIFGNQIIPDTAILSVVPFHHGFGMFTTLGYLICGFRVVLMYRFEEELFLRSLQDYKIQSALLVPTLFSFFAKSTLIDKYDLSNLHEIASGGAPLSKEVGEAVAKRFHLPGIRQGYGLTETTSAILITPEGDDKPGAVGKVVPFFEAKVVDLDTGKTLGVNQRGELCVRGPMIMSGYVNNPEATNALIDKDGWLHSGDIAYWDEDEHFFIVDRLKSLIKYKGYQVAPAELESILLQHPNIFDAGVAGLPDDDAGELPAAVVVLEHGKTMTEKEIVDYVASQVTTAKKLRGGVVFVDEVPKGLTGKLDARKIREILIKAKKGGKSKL
C8 TRAIL sens: viability loss with TRAIL in NB7+C8 cells, primary screen, TRAIL sensitizer project, cell-based, ATPlite luminescence; inhibition (viability loss, TRAIL sensitization), % at 10 µM; actives 1% (n = 360,000); AID 624354, 2012;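 active = compounds causing at least 50% loss of cell viability in the single-dose screen, relative to plate controls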
FLuc act counter: FLuc activators, initial screening, artefact control for FLuc-dependent activation tests, biochemical, ATPlite luminescence. Luciferin 4-monooxygenase (Photinus pyralis), P08659. ATPlite luciferase biochemical, 10 min; 0 = ATP-free wells, 1 = DMSO control. activation factor at 10 µM. 200,000 tested, under 10 active. AID 1027, 2008;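 active = luciferase activation factor, scaled between plate controls, of at least 2 with compound at 10 µM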
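Material: Luciferase/luciferin reagent mix | Doses: Test compounds dosed from 2 mM stocks in 100% DMSO | Timing: 10 min incubation after luciferase reagent addition, room temperature | Measured by: Luminescence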
Platelet DG rel: inhibitors of platelet dense granule secretion, primary screen, cell-based, MLPCN, human platelets | human platelet-rich plasma, SFLLRN dense granule ATP release, luminescence | inhibition, %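 (compounds screened at 7.5 µM in platelet-rich plasma)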 | actives 0.22% (n = 300,000) | AID 1663, 2009;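 active = mean replicate score, as percent of positive control, at or above 50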
PPC-1+TRAIL kill: compounds killing PPC-1 cancer cells with TRAIL present, primary screen, TRAIL potentiator project, ATPLite luminescence, uHTS; PPC-1 cells + TRAIL, ATPLite viability luminescence; actives 0.41% (n = 220,000); cell killing (% activity), % at 4 µM or 5 µM;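 active = cell killing above 50% in the first pass at 4 µM, then a duplicate retest at 5 µM averaging 50% or more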;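 also: plate controls were cells with TRAIL plus DMSO for no effect and medium-only wells lacking cells for full effect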
* marks the source's active call; other numbers are inactive results. An excerpt weighted towards active compounds, which were near 1.6% of everything screened.

What do the screens show for `CCCNC(=O)C1(C)CCCN(CCC(=O)c2ccccc2)C1` (stereo not drawn)?
C8 TRAIL sens: -2

How did Cc1ccc(NC(=O)Cn2ncc(Cl)c(Cl)c2=O)cc1S(=O)(=O)N1CCCCC1 do in these assays?
C8 TRAIL sens: 79*

Results for COc1ccccc1-c1cccc(-c2nc(C(=O)Nc3nccs3)cc3c2[C@H](CCO)N(C(C)=O)C3)c1 ?
C8 TRAIL sens: 9

Results for CCOC(=O)[C@]12CCC=C1N(Cc1ccc(Cl)cc1Cl)C(=O)[C@H](CC(=O)NCCCN1CCCC1=O)C2 ?
C8 TRAIL sens: -9

How did COCCNC(=O)c1ccc2c3n(nc2c1)-c1ccc(Cl)cc1CO3 do in these assays?
C8 TRAIL sens: 14; Platelet DG rel: 2; PPC-1+TRAIL kill: 26

What do the screens show for `Cc1cc(Br)cn2c(Cc3cccc(F)c3)c(-c3ccccc3)nc12`?
C8 TRAIL sens: -10

What do the screens show for `Cc1nc2nc(-c3ccc(Cl)cc3)cn2nc1C`?
FLuc inhib CS: 41; C8 TRAIL sens: 28; FLuc act counter: 0.6; Platelet DG rel: 8; PPC-1+TRAIL kill: 0

How did COc1ccc(CNC[C@@H](CCCCN(C)Cc2ccc(OC)cc2)N2C[C@H](c3ccccc3)N(CCc3ccc(Cl)c(Cl)c3)C(=O)C2=O)cc1 do in these assays?
FLuc inhib CS: -4; C8 TRAIL sens: 89*; FLuc act counter: 1; Platelet DG rel: 3; PPC-1+TRAIL kill: 7

How did O=C(/C=C/Nc1ccccc1F)c1cccs1 do in these assays?
FLuc inhib CS: 95*; C8 TRAIL sens: 87*; FLuc act counter: 0.1; Platelet DG rel: 48; PPC-1+TRAIL kill: 50*

What do the screens show for `O=S1(=O)CCOC[C@H](Cc2ccccc2)N1Cc1ccccc1`?
C8 TRAIL sens: -12; Platelet DG rel: -5

How did O=C(CNC(=O)c1cccc(-n2cccc2)c1)Nc1ccccc1Br do in these assays?
C8 TRAIL sens: 1

Results for O=C(/C=C/NNC(=O)c1ccccc1)c1ccc([N+](=O)[O-])cc1 ?
FLuc inhib CS: 8; C8 TRAIL sens: 50*; FLuc act counter: 0.9; Platelet DG rel: -4; PPC-1+TRAIL kill: 40

Results for Cc1ccc(/C=N/N=C/c2ccc(C)s2)s1 ?
FLuc inhib CS: 74*; C8 TRAIL sens: 40; FLuc act counter: 0.3; Platelet DG rel: -3; PPC-1+TRAIL kill: 25

How did CCOc1ccccc1NC(=O)C1CCCN1S(=O)(=O)c1ccc2c(c1)C(C)(C)C(=O)N2C (stereo not drawn) do in these assays?
C8 TRAIL sens: -2

How did N#Cc1c(/N=C/c2ccco2)sc2c1CCCCC2 do in these assays?
FLuc inhib CS: 94*; C8 TRAIL sens: 3; FLuc act counter: 0.1; Platelet DG rel: 8; PPC-1+TRAIL kill: 7

What do the screens show for `CNC(=O)C1Cc2c(-c3ccc4c(c3)OCO4)ccnc2O1` (stereo not drawn)?
C8 TRAIL sens: 11

What do the screens show for `CC1(C)Cc2c(sc(NC(=O)COc3cccc4ccccc34)c2C#N)C(C)(C)N1`?
C8 TRAIL sens: 85*; Platelet DG rel: 4; PPC-1+TRAIL kill: 4

What do the screens show for `COc1ccc(-c2nnc(NC(=O)c3ccco3)s2)cc1`?
C8 TRAIL sens: 60*; Platelet DG rel: 6

What do the screens show for `CCC(=O)N1CCC1(C)C(=O)Nc1cc(-c2ccccc2)nn1C` (stereo not drawn)?
C8 TRAIL sens: 10

Results for CCC(C(=O)O/N=C(\N)c1ccccc1)c1ccccc1 (stereo not drawn) ?
FLuc inhib CS: 6; C8 TRAIL sens: 71*; FLuc act counter: 0.9; Platelet DG rel: -5; PPC-1+TRAIL kill: 11

What do the screens show for `Nc1ccc2nc(-c3ccccc3)[nH]c2c1`?
FLuc inhib CS: 57*; C8 TRAIL sens: 26; FLuc act counter: 0.4; Platelet DG rel: 4; PPC-1+TRAIL kill: 38

How did Cc1cc(N/N=C/c2ccccc2O)nc(N2CCOCC2)n1 do in these assays?
C8 TRAIL sens: 3; Platelet DG rel: -1; PPC-1+TRAIL kill: -1

Results for C=CCN1C=CC(=C/C=C(/C#N)C(=O)OCC)C=C1 ?
FLuc inhib CS: 82*; C8 TRAIL sens: 49*; FLuc act counter: 0.2; Platelet DG rel: -2; PPC-1+TRAIL kill: 43

Results for CCCCCCCCCCCCCCCC[N+](C)(C)CCN(Cc1ccc(OC)cc1)c1ncccn1 ?
C8 TRAIL sens: 53*

How did CCN(Cc1ccccc1)S(=O)(=O)c1ccc(C(=O)N(CCCN(C)C)c2nc3cc(C)cc(C)c3s2)cc1 do in these assays?
C8 TRAIL sens: 75*; Platelet DG rel: 4

What do the screens show for `Cc1ccc(F)cc1C(=O)N1CCCCC1c1cc(C(=O)Nc2ccc(F)c(Cl)c2)no1` (stereo not drawn)?
C8 TRAIL sens: 23

What do the screens show for `Cc1ccc(C(=O)Nc2ccc3c(c2)OCO3)cc1`?
FLuc inhib CS: 88*; C8 TRAIL sens: 74*; FLuc act counter: 0.1; Platelet DG rel: 9; PPC-1+TRAIL kill: 72*

Results for Cc1ccc(S(=O)(=O)NC2CCCCC2)cc1 ?
C8 TRAIL sens: 0

How did O=C(OCc1ccccc1)N1CCC2CC1c1ccc(N3CCN(Cc4ccc5c(c4)OCO5)CC3)cc12 (stereo not drawn) do in these assays?
C8 TRAIL sens: 7

What do the screens show for `O=C1CN(C(=O)Cn2ncc(Cl)c(Cl)c2=O)c2ccccc2N1`?
FLuc inhib CS: -6; C8 TRAIL sens: 94*; FLuc act counter: 1.1; Platelet DG rel: 7; PPC-1+TRAIL kill: 38

How did C/C(=N\N1CCN(C2c3ccccc3-c3ccccc32)CC1)c1cccnc1 do in these assays?
FLuc inhib CS: -4; C8 TRAIL sens: 4; FLuc act counter: 1; Platelet DG rel: -3; PPC-1+TRAIL kill: 1

Results for O=C1C(=Cc2ccccc2Cl)CCc2ccccc21 ?
C8 TRAIL sens: 53*

What do the screens show for `CSc1nnc(NC(=O)c2nc(S(=O)(=O)Cc3ccccc3)ncc2Cl)s1`?
C8 TRAIL sens: 82*; Platelet DG rel: 3

How did S=C(Nc1ccccc1Cl)N1CCC(c2ccccc2)C1 (stereo not drawn) do in these assays?
FLuc inhib CS: 21; C8 TRAIL sens: -6; FLuc act counter: 0.8; Platelet DG rel: -4; PPC-1+TRAIL kill: 7

Results for Cc1ccc(S(=O)(=O)N2CCOCC2)cc1NC(=O)COC(=O)CNC(=O)c1ccc(C(C)(C)C)cc1 ?
FLuc inhib CS: 81*; C8 TRAIL sens: -6; FLuc act counter: 0.2; Platelet DG rel: -5; PPC-1+TRAIL kill: 3
